Laboratory results: ChEMBL document CHEMBL1153910, “Salicylate-urea-based soluble epoxide hydrolase inhibitors with high metabolic and chemical stabilities” (Bioorg Med Chem Lett, 2009)
In brackets after ≈: the same amount, converted by molar mass. Each block holds one compound with its values, some of them ahead of it. Activity calls are given as the source filed them. The calls are words filed in the database; no cut-off is given here.

Key:
[1] = molecular target: T1, Bifunctional epoxide hydrolase 2 (Homo sapiens, UniProt P34913); assay: Inhibition of human soluble epoxide hydrolase by fluorescence assay
T1 sequence (P34913 whole entry): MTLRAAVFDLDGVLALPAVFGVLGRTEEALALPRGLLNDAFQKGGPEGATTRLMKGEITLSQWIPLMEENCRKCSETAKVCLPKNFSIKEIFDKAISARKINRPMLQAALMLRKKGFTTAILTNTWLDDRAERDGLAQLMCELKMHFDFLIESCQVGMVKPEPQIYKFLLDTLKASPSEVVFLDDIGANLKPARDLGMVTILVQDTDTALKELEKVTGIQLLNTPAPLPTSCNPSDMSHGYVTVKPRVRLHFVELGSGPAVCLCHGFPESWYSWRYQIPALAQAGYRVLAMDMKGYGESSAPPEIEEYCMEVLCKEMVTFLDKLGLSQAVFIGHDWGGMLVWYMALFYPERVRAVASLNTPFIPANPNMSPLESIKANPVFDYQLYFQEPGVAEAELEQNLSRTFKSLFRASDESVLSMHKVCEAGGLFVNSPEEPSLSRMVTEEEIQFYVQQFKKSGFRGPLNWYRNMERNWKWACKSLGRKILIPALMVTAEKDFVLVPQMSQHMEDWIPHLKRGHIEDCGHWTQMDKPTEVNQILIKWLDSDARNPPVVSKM
In short: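 Recombinant human sEH was used, with inhibition measured by a kinetic fluorescent assay and reported as IC50.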

[2] = Metabolic stability in human liver S9 fraction in presence of NADPH assessed as residual parent compound remaining; assay type: ADME, subcellular
In short: (§1)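 Compounds were incubated with human liver S9 fraction, with or without NADPH. Residual parent compound is given as a percentage remaining.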

[3] = AUC (0 to 24 hrs) in dog at 0.3 mg/kg, po; assay type: ADME, organism-based, Canis lupus familiaris; set-up: time < 24 hr, dose 0.3 mg/kg, route oral; details: plasma
In short: (§2)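 Dogs were dosed by oral gavage at 0.3 mg/kg in tri-olein-rich oil. Blood concentration–time profiles were followed, and pharmacokinetic parameters were derived from those profiles.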

[4] = Tmax in dog at 0.3 mg/kg, po; assay type: ADME, organism-based, Canis lupus familiaris; set-up: dose 0.3 mg/kg, route oral; details: in vivo; in short: as §2
[5] = Half life in dog at 0.3 mg/kg, po; assay type: ADME, organism-based, Canis lupus familiaris; set-up: dose 0.3 mg/kg, route oral; details: in vivo; in short: as §2
[6] = Cmax in dog at 0.3 mg/kg, po; assay type: ADME, organism-based, Canis lupus familiaris; set-up: dose 0.3 mg/kg, route oral; details: in vivo; in short: as §2
[7] = AUC (0 to infinity) in dog at 0.3 mg/kg, po; assay type: ADME, organism-based, Canis lupus familiaris; set-up: time infinity, dose 0.3 mg/kg, route oral; details: plasma; in short: as §2
[8] = Metabolic stability in human liver S9 fraction in absence of NADPH assessed as residual parent compound remaining; assay type: ADME, subcellular; in short: as §1
[9] = Chemical stability assessed as compound hydrolysis after 15 mins in 40 mM NaOH at 22 degC; assay type: physicochemical; details: 0.25 h
[10] = Solubility in 0.1 M sodium phosphate buffer at pH 7.4
[11] = Chemical stability in 40 mM NaOH at 22 degC; assay type: physicochemical
[12] = Octanol-water distribution coefficient, log P of the compound; assay type: physicochemical
In short: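 Partitioning was between buffer-saturated 1-octanol and 0.1 M sodium phosphate buffer, pH 7.4. Compound concentration was measured in each phase, and logP = log10([octanol]/[buffer]).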

[13] = molecular target: T2, Prostaglandin G/H synthase 2 (Homo sapiens) (UniProt P35354); assay: Inhibition of COX2 at 10 uM by fluorescence assay
T2 sequence (whole entry): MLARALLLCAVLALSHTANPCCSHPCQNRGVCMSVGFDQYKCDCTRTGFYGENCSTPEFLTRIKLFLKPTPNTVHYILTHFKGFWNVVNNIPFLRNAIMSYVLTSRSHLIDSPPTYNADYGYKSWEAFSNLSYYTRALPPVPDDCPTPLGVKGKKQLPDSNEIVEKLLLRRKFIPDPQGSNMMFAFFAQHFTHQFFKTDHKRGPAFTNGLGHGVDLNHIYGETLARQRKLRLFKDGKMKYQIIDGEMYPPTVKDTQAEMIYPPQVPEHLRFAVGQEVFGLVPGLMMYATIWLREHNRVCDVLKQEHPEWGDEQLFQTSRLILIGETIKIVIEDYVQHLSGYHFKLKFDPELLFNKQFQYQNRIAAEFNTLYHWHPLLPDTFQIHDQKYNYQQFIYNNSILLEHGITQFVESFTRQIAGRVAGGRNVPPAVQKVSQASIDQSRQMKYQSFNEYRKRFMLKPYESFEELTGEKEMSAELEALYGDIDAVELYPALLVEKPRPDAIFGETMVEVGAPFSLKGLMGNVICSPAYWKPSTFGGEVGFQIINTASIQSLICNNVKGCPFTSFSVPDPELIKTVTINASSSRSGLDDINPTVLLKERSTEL

[14] = molecular target: Prostaglandin G/H synthase 1 (Homo sapiens) (UniProt P23219); assay: Inhibition of COX1 at 10 uM by fluorescence assay
Sequence of Prostaglandin G/H synthase 1 (Homo sapiens) (P23219 whole entry): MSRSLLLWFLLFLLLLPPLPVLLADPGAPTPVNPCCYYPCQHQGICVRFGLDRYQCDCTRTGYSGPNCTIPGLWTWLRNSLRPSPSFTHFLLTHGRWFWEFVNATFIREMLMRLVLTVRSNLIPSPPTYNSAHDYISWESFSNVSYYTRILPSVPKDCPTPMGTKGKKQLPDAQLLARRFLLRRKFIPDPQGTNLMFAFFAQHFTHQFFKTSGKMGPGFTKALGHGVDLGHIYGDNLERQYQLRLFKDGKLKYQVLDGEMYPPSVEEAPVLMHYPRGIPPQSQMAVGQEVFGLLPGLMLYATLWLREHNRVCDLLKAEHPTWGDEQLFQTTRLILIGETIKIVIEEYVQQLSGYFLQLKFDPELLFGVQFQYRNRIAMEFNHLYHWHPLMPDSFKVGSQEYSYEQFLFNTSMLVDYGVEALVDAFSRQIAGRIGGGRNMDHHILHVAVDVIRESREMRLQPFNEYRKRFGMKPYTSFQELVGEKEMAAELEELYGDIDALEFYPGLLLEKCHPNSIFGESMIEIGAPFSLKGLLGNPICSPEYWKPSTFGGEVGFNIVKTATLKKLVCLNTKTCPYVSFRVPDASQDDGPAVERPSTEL

[15] = Chemical stability assessed as compound remaining after 7 hrs in 40 mM NaOH at 22 degC; assay type: physicochemical; details: read-out: Activity

SMILES: O=C(Nc1cccc(C(=O)O)c1)NC12CC3CC(CC(C3)C1)C2
IC50 [1]: 365 nM

SMILES: O=C(Nc1cccc(OC(=O)c2ccccc2)c1)NC12CC3CC(CC(C3)C1)C2
IC50 [1]: 5.1 nM

SMILES: CCOCCOCCOc1cccc(NC(=O)NC23CC4CC(CC(C4)C2)C3)c1
Stability [2]: 56%

SMILES: O=C(O)CCCCCCCCCCCNC(=O)NC12CC3CC(CC(C3)C1)C2
AUC(0-t) at 24 h [3]: 0.0522 µM·h
Tmax [4]: 0.5 h
half-life [5]: 2.9 h
Cmax [6]: 18 nM
AUC(0-inf) [7]: 0.0524 µM·h

SMILES: CC(=O)Oc1ccc(NC(=O)NC23CC4CC(CC(C4)C2)C3)cc1
Stability [2]: < 0.1%
IC50 [1]: 3.9 nM
Stability [8]: < 0.1%
Stability [9]: Unstable

SMILES: COC(=O)c1ccc(NC(=O)NC23CC4CC(CC(C4)C2)C3)cc1O
AUC(0-t) at 24 h [3]: 0.189 µM·h
Activity [13]: inactive
Tmax [4]: 1 h
Stability [2]: 89%
solubility [10]: 200 µg/mL (≈ 581 µM)
half-life [5]: 7.9 h
Cmax [6]: 45 nM
Activity [14]: inactive
IC50 [1]: 2.8 nM
Stability [8]: 93%
AUC(0-inf) [7]: 0.209 µM·h
logP [12]: > 4.1
remaining at 7 h [15]: 80%

SMILES: CN1CCN(C(=O)c2cccc(NC(=O)NC34CC5CC(CC(C5)C3)C4)c2)CC1
IC50 [1]: 35 nM

SMILES: COc1cccc(NC(=O)NC23CC4CC(CC(C4)C2)C3)c1
IC50 [1]: 4.7 nM

SMILES: O=C(Nc1cccc(C(=O)N2CCOCC2)c1)NC12CC3CC(CC(C3)C1)C2
IC50 [1]: 25 nM

SMILES: COc1ccc(NC(=O)NC23CC4CC(CC(C4)C2)C3)cc1
IC50 [1]: 14 nM

SMILES: COC(=O)c1cccc(NC(=O)NC23CC4CC(CC(C4)C2)C3)c1
IC50 [1]: 14 nM

SMILES: O=C(Nc1ccc(OC(=O)c2ccccc2)cc1)NC12CC3CC(CC(C3)C1)C2
Stability [2]: 31%
IC50 [1]: 11 nM
Stability [8]: 32%
Stability [9]: Unstable

SMILES: O=C(Nc1cccc(O)c1)NC12CC3CC(CC(C3)C1)C2
IC50 [1]: 28 nM

SMILES: O=C(Nc1ccccc1)NC12CC3CC(CC(C3)C1)C2
IC50 [1]: 17 nM

SMILES: O=C(Nc1cccc(C(=O)N2CCC(N3CCOCC3)CC2)c1)NC12CC3CC(CC(C3)C1)C2
IC50 [1]: 29 nM

SMILES: COC(=O)c1cc(NC(=O)NC23CC4CC(CC(C4)C2)C3)ccc1O
Stability [2]: 51%
IC50 [1]: 12 nM
Stability [8]: 46%

SMILES: O=C(Nc1ccc(C(=O)O)cc1)NC12CC3CC(CC(C3)C1)C2
IC50 [1]: 1410 nM

SMILES: O=C(Nc1ccc(O)c(C(=O)O)c1)NC12CC3CC(CC(C3)C1)C2
IC50 [1]: 116 nM

Further compounds by falling IC50 [1], results first:

IC50 [1]: 8540 nM
SMILES: COc1ccccc1NC(=O)NC12CC3CC(CC(C3)C1)C2

IC50 [1]: 392 nM
SMILES: O=C(O)Cc1ccc(NC(=O)NC23CC4CC(CC(C4)C2)C3)cc1

IC50 [1]: 139 nM
SMILES: O=C(Nc1ccccc1O)NC12CC3CC(CC(C3)C1)C2

IC50 [1]: 126 nM
SMILES: O=C(O)CCc1ccc(NC(=O)NC23CC4CC(CC(C4)C2)C3)cc1

solubility [10]: 199000 µg/mL (≈ 602000 µM)
IC50 [1]: 71 nM
logP ([12]; read-out: logP): 1.6
SMILES: O=C(Nc1ccc(C(=O)O)c(O)c1)NC12CC3CC(CC(C3)C1)C2

IC50 [1]: 24 nM
SMILES: O=C(Nc1ccc(O)cc1)NC12CC3CC(CC(C3)C1)C2

IC50 [1]: 19.9 nM
SMILES: O=C(O)CCCc1ccc(NC(=O)NC23CC4CC(CC(C4)C2)C3)cc1

IC50 [1]: 5.8 nM
SMILES: CC(=O)Oc1cccc(NC(=O)NC23CC4CC(CC(C4)C2)C3)c1

Stability [2]: 95%
solubility [10]: 400 µg/mL (≈ 1220 µM)
IC50 [1]: 4.1 nM
half-life [11]: 2 h
Stability [8]: 97%
logP [12]: > 3.9
SMILES: COC(=O)c1ccc(NC(=O)NC23CC4CC(CC(C4)C2)C3)cc1

IC50 [1]: 4 nM
SMILES: COC(=O)Cc1ccc(NC(=O)NC23CC4CC(CC(C4)C2)C3)cc1

IC50 [1]: 3.1 nM
SMILES: COC(=O)CCCc1ccc(NC(=O)NC23CC4CC(CC(C4)C2)C3)cc1

IC50 [1]: 2.2 nM
SMILES: COC(=O)CCc1ccc(NC(=O)NC23CC4CC(CC(C4)C2)C3)cc1
